Experimental data from different studies.
In brackets after ≈: the same amount, converted by molar mass.
Read-out: microbial growth

`Cc1ccc2[nH]c3c(c2c1)CCCC3NCCc1ccc(O)cc1` (stereo not shown) gave an MIC of 8 mg/L (≈ 25 µM) (Micrococcus luteus; broth dilution; DSM1790).
`CN[C@H](CC(C)C)C(=O)N[C@H]1C(=O)N[C@@H](CC(N)=O)C(=O)N[C@H]2C(=O)N[C@H]3C(=O)N[C@H](C(=O)N[C@H](C(=O)O)c4cc(O)cc(O)c4-c4cc3ccc4O)[C@H](O)c3ccc(c(Cl)c3)Oc3cc2cc(c3O[C@@H]2O[C@H](CO)[C@@H](O)[C@H](O)[C@H]2O[C@H]2C[C@](C)(N)[C@H](O)[C@H](C)O2)Oc2ccc(cc2Cl)[C@H]1O` has an MIC of 2 mg/L (≈ 1.38 µM) (Lactobacillus acidophilus; agar dilution; 48 h).
With `c1ccc(CCOC2CCCc3c2[nH]c2ccccc32)cc1` (stereo not shown) the MIC was 128 mg/L (≈ 439 µM) (Micrococcus luteus; broth dilution; DSM1790).
The MIC of `Cc1ccc2nc(-c3ccc(F)cc3)[nH]c2c1` is reported as 128 mg/L (≈ 566 µM) (Staphylococcus aureus; broth dilution; ATCC43300 MRSA; drug-resistant strain).
For `COC(=O)c1cc(-c2cccc(NC(=O)Nc3cccc(Br)c3)c2)on1`, the MIC was > 64 mg/L (Escherichia coli; broth dilution; ATCC25922).
With `C=CCn1c(-c2ccc(OC)c(OC)c2)nc2ccccc21` the MIC was 128 mg/L (≈ 435 µM) (Staphylococcus aureus; broth dilution; ATCC43300 MRSA; drug-resistant strain).
With `COC(=O)c1cc(-c2cccc(NC(=S)NC3CCCCC3)c2)on1` the MIC was > 64 mg/L (Escherichia coli; broth dilution; ATCC25922).
For `Cc1ccc2nc(-c3ccc(Cl)cc3Cl)[nH]c2c1`, the MIC was 128 mg/L (≈ 462 µM) (Staphylococcus aureus; broth dilution; ATCC43300 MRSA; drug-resistant strain).
`COC(=O)c1cc(-c2cccc(NC(=O)Nc3cccc(Cl)c3Cl)c2)on1` has an MIC of > 64 mg/L (Escherichia coli; broth dilution; ATCC25922).
`CC(C)[C@H](N)C(=O)OCCCCCn1cnc2nc(NCc3ccc(Cl)c(Cl)c3)[nH]c(=O)c21` has an MIC of 8 mg/L (≈ 16.1 µM) (Lactobacillus acidophilus; agar dilution; 48 h).
